Measured values from ChEMBL document CHEMBL1240400, “Comparative in vitro activities of nemonoxacin (TG-873870), a novel nonfluorinated quinolone, and other quinolones against clinical isolates” (2010).
Values after ≈ are worked out from the molar mass of the structure shown.

Tests used:
Type in all cases: functional
[1] = system: Enterococcus faecium; test: Antibacterial activity against vancomycin resistant Enterococcus faecium by broth dilution method
How it was run: (§1)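 Clinical isolates tested by CLSI broth microdilution in panels holding serial twofold drug dilutions in cation-adjusted Mueller-Hinton broth. Final inoculum 5 × 10^5 CFU/ml was made from a 0.5 McFarland suspension. Plates were incubated overnight at 35°C in ambient air, and the MIC was read as the lowest concentration inhibiting growth. Quality control strains were included in each run.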

[2] = system: Enterococcus faecalis; test: Antibacterial activity against Enterococcus faecalis by broth dilution method
[3] = system: Streptococcus pneumoniae; test: Antibacterial activity against Levofloxacin susceptible Streptococcus pneumoniae by broth dilution method
How it was run: (§2)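 Streptococcus pneumoniae clinical isolates tested by CLSI broth microdilution. A 0.5 McFarland suspension was diluted into Mueller-Hinton broth with 3% lysed horse blood, then tested against serial drug dilutions. Plates were incubated overnight at 35°C in ambient air, and the MIC was read as the lowest inhibitory concentration. Quality control strains were included in each run.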

[4] = system: Staphylococcus aureus; test: Antibacterial activity against methicillin susceptible Staphylococcus aureus by broth dilution method
[5] = system: Staphylococcus aureus; test: Antibacterial activity against ciprofloxacin and methicillin resistant Staphylococcus aureus by broth dilution method; how it was run: as §1
[6] = system: Enterococcus faecium; test: Antibacterial activity against Enterococcus faecium by broth dilution method; how it was run: as §1
[7] = system: Streptococcus pyogenes; test: Antibacterial activity against Streptococcus pyogenes by broth dilution method
How it was run: (§3)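 Streptococci were tested by CLSI broth microdilution in Mueller-Hinton broth with 3% lysed horse blood, seeded from a 0.5 McFarland suspension. Incubated overnight at 35°C in ambient air, with quality control strains in each run. MIC taken over a per-agent dilution range.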

[8] = system: Enterococcus faecalis; test: Antibacterial activity against vancomycin resistant Enterococcus faecalis by broth dilution method
[9] = system: Streptococcus pneumoniae; test: Antibacterial activity against Levofloxacin resistant Streptococcus pneumoniae by broth dilution method; how it was run: as §2
[10] = system: Streptococcus agalactiae; test: Antibacterial activity against Streptococcus agalactiae by broth dilution method; how it was run: as §3
[11] = system: Staphylococcus aureus; test: Antibacterial activity against ciprofloxacin susceptible and methicillin resistant Staphylococcus aureus by broth dilution method; how it was run: as §1
[12] = system: Staphylococcus epidermidis; test: Antibacterial activity against methicillin resistant coagulase negative Staphylococcus epidermidis by broth dilution method
[13] = system: Streptococcus viridans; test: Antibacterial activity against Streptococcus viridans by broth dilution method; how it was run: as §3
[14] = system: Staphylococcus; test: Antibacterial activity against methicillin resistant coagulase negative Staphylococcus by broth dilution method

CC(=O)NC[C@H]1CN(c2ccc(N3CCOCC3)c(F)c2)C(=O)O1 [LINEZOLID]
MIC50 [1]: 2 µg/mL (≈ 5.93 µM) | MIC90 [1]: 2 µg/mL (≈ 5.93 µM) | MIC50 [2]: 1 µg/mL (≈ 2.96 µM) | MIC90 [2]: 2 µg/mL (≈ 5.93 µM) | MIC50 [3]: 1 µg/mL (≈ 2.96 µM) | MIC90 [3]: 1 µg/mL (≈ 2.96 µM) | MIC50 [4]: 2 µg/mL (≈ 5.93 µM) | MIC90 [4]: 2 µg/mL (≈ 5.93 µM) | MIC50 [5]: 2 µg/mL (≈ 5.93 µM) | MIC90 [5]: 2 µg/mL (≈ 5.93 µM) | MIC50 [6]: 2 µg/mL (≈ 5.93 µM) | MIC90 [6]: 2 µg/mL (≈ 5.93 µM) | MIC50 [7]: 1 µg/mL (≈ 2.96 µM) | MIC90 [7]: 1 µg/mL (≈ 2.96 µM) | MIC50 [8]: 1 µg/mL (≈ 2.96 µM) | MIC90 [8]: 2 µg/mL (≈ 5.93 µM) | MIC50 [9]: 1 µg/mL (≈ 2.96 µM) | MIC90 [9]: 1 µg/mL (≈ 2.96 µM) | MIC [10]: 1 µg/mL (≈ 2.96 µM) | MIC50 [10]: 1 µg/mL (≈ 2.96 µM) | MIC90 [10]: 1 µg/mL (≈ 2.96 µM) | MIC50 [11]: 2 µg/mL (≈ 5.93 µM) | MIC90 [11]: 2 µg/mL (≈ 5.93 µM) | MIC50 [12]: 1 µg/mL (≈ 2.96 µM) | MIC90 [12]: 2 µg/mL (≈ 5.93 µM) | MIC50 [13]: 1 µg/mL (≈ 2.96 µM) | MIC90 [13]: 2 µg/mL (≈ 5.93 µM) | MIC50 [14]: 1 µg/mL (≈ 2.96 µM) | MIC90 [14]: 2 µg/mL (≈ 5.93 µM)

Cc1onc(-c2ccccc2)c1C(=O)N[C@@H]1C(=O)N2[C@@H]1SC(C)(C)[C@@H]2C(=O)O [OXACILLIN]
MIC50 [4]: 0.5 µg/mL (≈ 1.25 µM) | MIC90 [4]: 1 µg/mL (≈ 2.49 µM) | MIC [5]: > 8 µg/mL | MIC50 [5]: > 8 µg/mL | MIC90 [5]: > 8 µg/mL | MIC50 [11]: > 8 µg/mL | MIC90 [11]: > 8 µg/mL | MIC50 [12]: > 8 µg/mL | MIC90 [12]: > 8 µg/mL | MIC50 [14]: > 8 µg/mL | MIC90 [14]: > 8 µg/mL
